The text below walks through data of ChEMBL document CHEMBL1137939, “Manipulation of kinetic profiles in 2-aryl propionic acid cyclooxygenase inhibitors” (Bioorg Med Chem Lett, 2004).

For this experiment, the target named is T1, Prostaglandin G/H synthase 1 (Ovis aries, UniProt P05979).
T1 sequence (P05979 whole entry): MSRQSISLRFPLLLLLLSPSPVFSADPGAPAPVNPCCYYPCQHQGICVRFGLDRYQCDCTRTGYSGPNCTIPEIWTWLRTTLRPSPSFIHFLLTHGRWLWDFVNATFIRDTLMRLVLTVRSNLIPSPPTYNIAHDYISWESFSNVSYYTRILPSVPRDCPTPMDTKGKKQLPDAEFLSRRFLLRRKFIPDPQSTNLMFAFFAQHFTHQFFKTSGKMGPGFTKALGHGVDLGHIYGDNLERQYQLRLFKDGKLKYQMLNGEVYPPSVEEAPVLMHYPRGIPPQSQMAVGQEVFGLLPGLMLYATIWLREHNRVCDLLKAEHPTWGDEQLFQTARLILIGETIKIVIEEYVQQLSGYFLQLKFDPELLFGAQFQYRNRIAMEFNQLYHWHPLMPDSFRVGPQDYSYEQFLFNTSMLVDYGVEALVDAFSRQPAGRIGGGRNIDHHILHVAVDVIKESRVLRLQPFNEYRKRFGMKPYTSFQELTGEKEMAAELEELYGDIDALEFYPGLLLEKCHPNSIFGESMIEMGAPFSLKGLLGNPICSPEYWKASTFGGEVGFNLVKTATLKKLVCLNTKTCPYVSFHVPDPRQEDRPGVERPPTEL
Description: Reversible competitive inhibition of prostaglandin G/H synthase 1. In short, it runs like this:
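Ovine seminal vesicle COX-1, purified to >95% (Coomassie SDS-PAGE) and hematin-reconstituted. Coupled cyclooxygenase-peroxidase assay at 22 °C in 0.1 M Tris–HCl pH 8.0, read as TMPD oxidation after arachidonic acid start. Initial rates were taken because the enzyme auto-inactivates. Hydrogen-peroxide-initiated controls checked for peroxidase inhibition.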
One may read the IC50 as the concentration that gives 50% inhibition. A high value points to a need for much substance. `COC(=O)C(C)c1ccc(-c2ccccc2)cc1` (stereo not given) yielded an IC50 of 28.5 µM. Compound `CC(C(=O)N(C)C)c1ccc(-c2ccccc2)c(F)c1` (stereo not given) returned a half-inhibitory concentration (IC50) of 215 µM. `CC(C)Cc1ccc(C(C)C(=O)O)cc1Br` (stereo not given) yielded an IC50 of 0.11 µM.

With `CNC(=O)C(C)c1ccc(-c2ccccc2)c(F)c1` (stereo not given), the 50% inhibitory concentration (IC50) came to 24 µM. With `CNC(=O)C(C)c1ccc(-c2ccccc2)cc1` (stereo not given) the figure was 19.5 µM; with `CC(C(N)=O)c1ccc(-c2ccccc2)cc1` (stereo not given), 64.5 µM; with `COC(=O)C(C)c1ccc(-c2ccccc2)c(F)c1` (stereo not given), 210 µM. Under `CC(C(=O)N(C)C)c1ccc(-c2ccccc2)cc1` (stereo not given) stands 4.8 µM; under `CC(C)Cc1ccc(C(C)C(=O)O)cc1[N+](=O)[O-]` (stereo not given), 59 µM.

For the compound `CC(C(N)=O)c1ccc(-c2ccccc2)c(F)c1` (stereo not given), the IC50 turned out to be 8.3 µM.
